Here are results for 11 compounds from ChEMBL document CHEMBL2331216, “Synthesis and biological activities of a new class of heat shock protein 90 inhibitors, designed by energy-based pharmacophore virtual screening” (J Med Chem, 2013).

Structures are written as SMILES. Activity calls are given as the source filed them.

One experiment relates to NCI-H522. Description: Antiproliferative activity against human NCI-H522 cells after 48 hrs by sulforhodamine B assay. Type of experiment: functional. Particulars: NCI-H522, 48 h. The gist of the method: (§1)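 Compounds run through the NCI DTP screen on its full human tumour cell line panels. Those that passed the selection criteria were tested twice in the five-dose concentration format. The MG_MID for each experiment is the arithmetic mean over all cell lines tested.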
(The SRB assay estimates cell density from bound dye.)

Experiment [1] is described as follows: Antiproliferative activity against human prostate cancer cells after 48 hrs by sulforhodamine B assay. Type of experiment: functional. Particulars: Cancer cell lines. The gist of the method:
as §1

Experiment [2] in a line: Antiproliferative activity against human renal cancer cells after 48 hrs by sulforhodamine B assay. Type of experiment: functional. Particulars: Cancer cell lines. In a few lines:
as §1

Experiment [3] has as its target T1, Heat shock protein HSP90 (Homo sapiens, UniProt P07900+P08238). Briefly: Inhibition of Hsp90 in human MCF7 cells assessed as decrease in ErbB2 level at 0.5 to 2 fold GI50 after 24 hrs by Western blotting analysis. Type of experiment: cell-based. In a few lines:
(§2)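 Total cellular extracts were analysed by Western blot for Cdk4, c-Raf, ErbB2 and Hsp72, with β-actin as the loading control.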

For experiment [4], the system named is MCF7. Briefly: Antitumor activity in human MCF7 cells assessed as induction of necrosis after 24 hrs by LDH assay. Type of experiment: functional, cell-based.
The subject of experiment [5] is MCF7. Description: Cell cycle arrest in human MCF7 cells assessed as decrease in G0/G1 phase cells at 0.548 uM after 24 hrs by propidium iodide staining-based FACS flow cytometric analysis (reference value: 65 %). Set-up: scale not given: the % may be the effect or the level left. Type of experiment: functional. The gist of the method:
(§3)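 Cells were collected and DNA stained with propidium iodide. Flow cytometry gave the cell cycle phase distribution against untreated controls. Values are mean ± SD of three independent experiments.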

Experiment [6] deals with T1, Heat shock protein HSP90. Briefly: Inhibition of Hsp90 in human MCF7 cells assessed as decrease in cRAF level at 0.5 to 2 fold GI50 after 24 hrs by Western blotting analysis. Type of experiment: cell-based. In a few lines:
as §2
Background: Immunoblotting shows a protein as a band on a membrane.

Experiment [7] addresses T1, Heat shock protein HSP90. Briefly: Inhibition of biotinylated geldanamycin binding to human recombinant Hsp90 ATP binding domain after 60 mins by fluorescence assay. Type of experiment: protein assay.
Experiment [8] in a line: Antiproliferative activity against human leukemia cells after 48 hrs by sulforhodamine B assay. Particulars: Leukemia cell. Type of experiment: functional. In a few lines:
as §1

Experiment [9] in a line: Antiproliferative activity against human CNS cancer cells after 48 hrs by sulforhodamine B assay. Type of experiment: functional. To be noted: Cancer cell lines. In a few lines:
as §1

In experiment [10] the target is T1, Heat shock protein HSP90. Briefly: Inhibition of Hsp90 in human MCF7 cells assessed as decrease in cRAF level after 24 hrs by Western blotting analysis. Type of experiment: cell-based. The gist of the method: as §2
Experiment [11] can be described thus: Antiproliferative activity against human colon cancer cells after 48 hrs by sulforhodamine B assay. Type of experiment: functional. Particulars: Cancer cell lines. In a few lines: as §1
For experiment [12], the system named is MCF7. Description: Cell cycle arrest in human MCF7 cells assessed as decrease in S phase cells at 0.548 uM after 24 hrs by propidium iodide staining-based FACS flow cytometric analysis (reference value: 11 %). Type of experiment: functional. Set-up: scale not given: the % may be the effect or the level left. The gist of the method: as §3
For orientation: A flow cytometer gives signals particle by particle.

A short description of experiment [13]: Antiproliferative activity against human non-small cell lung cancer cells after 48 hrs by sulforhodamine B assay. Type of experiment: functional. Particulars: Cancer cell lines. In a few lines: as §1
The subject of experiment [14] is MCF7. Briefly: Cell cycle arrest in human MCF7 cells assessed as increase in G2/M phase cells at 0.548 uM after 24 hrs by propidium iodide staining-based FACS flow cytometric analysis (reference value: 24 %). Type of experiment: functional. In a few lines: as §3
Experiment [15] relates to MCF7. Description: Cell cycle arrest in human MCF7 cells assessed as decrease in G2/M phase cells at 0.548 uM after 48 hrs by propidium iodide staining-based FACS flow cytometric analysis. Type of experiment: functional. The gist of the method: as §3
Experiment [16] relates to MCF7. Briefly: Cell cycle arrest in human MCF7 cells assessed as decrease in G0/G1 phase cells at 0.548 uM after 48 hrs by propidium iodide staining-based FACS flow cytometric analysis. Type of experiment: functional. The gist of the method:
as §3

Experiment [17] deals with T1, Heat shock protein HSP90. Description: Inhibition of Hsp90 in human MCF7 cells assessed as decrease in Cdk4 level after 24 hrs by Western blotting analysis. Type of experiment: cell-based. The gist of the method: as §2
The test system of experiment [18] is MCF7. Description: Cell cycle arrest in human MCF7 cells assessed as decrease in S phase cells at 0.548 uM after 48 hrs by propidium iodide staining-based FACS flow cytometric analysis. Type of experiment: functional. The gist of the method: as §3
A further experiment concerns SF-295. Briefly: Antiproliferative activity against human SF295 cells after 48 hrs by sulforhodamine B assay. Type of experiment: functional. Particulars: SF-295, 48 h. In a few lines:
as §1

The nature of experiment [19]: Antiproliferative activity against human melanoma cells after 48 hrs by sulforhodamine B assay. Type of experiment: functional. To be noted: Melanoma cell. The gist of the method:
as §1

The target in experiment [20] is T1, Heat shock protein HSP90. Briefly: Inhibition of Hsp90 in human MCF7 cells assessed as upregulation of Hsp72 at 0.5 to 2 fold GI50 after 24 hrs by Western blotting analysis. Type of experiment: cell-based. The gist of the method: as §2
Experiment [21] can be described thus: Antiproliferative activity against human breast cancer cells after 48 hrs by sulforhodamine B assay. Type of experiment: functional. To be noted: Cancer cell lines. In a few lines:
as §1

Experiment [22] addresses T1, Heat shock protein HSP90. Description: Inhibition of Hsp90 in human MCF7 cells assessed as decrease in ErbB2 level after 24 hrs by Western blotting analysis. Type of experiment: cell-based. The gist of the method:
as §2

Experiment [23] has as its system MCF7. Briefly: Cell cycle arrest in human MCF7 cells assessed as accumulation at sub G0/G1 phase at 0.548 uM after 48 hrs by propidium iodide staining-based FACS flow cytometric analysis. Type of experiment: functional. In a few lines: as §3
For experiment [24], the target named is T1, Heat shock protein HSP90. Description: Inhibition of Hsp90 in human MCF7 cells assessed as decrease in Cdk4 level at 0.5 to 2 fold GI50 after 24 hrs by Western blotting analysis. Type of experiment: cell-based. In a few lines: as §2
Experiment [25] can be described thus: Antiproliferative activity against human ovarian cancer cells after 48 hrs by sulforhodamine B assay. Type of experiment: functional. Particulars: Cancer cell lines. In a few lines: as §1
Experiment [26] concerns MCF7. Description: Cell cycle arrest in human MCF7 cells assessed as accumulation at G2/M phase after 24 hrs by propidium iodide staining-based FACS flow cytometric analysis. Type of experiment: functional. In a few lines:
as §3

In general, GI50 refers to the concentration that inhibits growth by half. The EC50 is the concentration that produces a half-maximal response. As to `COc1cccc(-c2cc(-c3cccc(NS(C)(=O)=O)c3)nc(N)c2C#N)c1O`, the GI50 in the experiment on NCI-H522 worked out at 24 nM; in [1] it was 130 nM; in experiment [2], 290 nM; in [8], 140 nM; in [9], 160 nM; in experiment [11] it was 150 nM. For the same compound, the GI50 in experiment [13] is 250 nM; in the experiment on SF-295, 43 nM; in experiment [19] it was 120 nM; in experiment [21], 260 nM; in experiment [25], 210 nM. Further, the inhibition result on Heat shock protein HSP90 [3], on Heat shock protein HSP90 [6], at Heat shock protein HSP90 [20] and at Heat shock protein HSP90 [24] was “Active” throughout. Also, the result in the experiment on MCF7 [4], in the experiment on MCF7 [15], with MCF7 [16], in the experiment on MCF7 [18] and in the experiment on MCF7 [23] was Active. The Activity in the experiment with MCF7 [5] is 40%; with MCF7 [12], 7%; with MCF7 [14], 53%; in the experiment on MCF7 [26], “Dose-dependent effect”. At Heat shock protein HSP90 [7], the 50% effective concentration (EC50) came out at 252 nM. Moreover, the inhibition result on Heat shock protein HSP90 [10], on Heat shock protein HSP90 [17] and on Heat shock protein HSP90 [22] was “Dose-dependent effect” in each case.
With `CS(=O)(=O)Nc1cccc(-c2cc(-c3ccc(O)cc3)c(C#N)c(N)n2)c1`, the EC50 on Heat shock protein HSP90 [7] is on record as more than 10000 nM.
Regarding `COc1ccccc1-c1cc(-c2cccc(NS(C)(=O)=O)c2)nc(N)c1C#N`, the EC50 at Heat shock protein HSP90 [7] is reported as 634 nM.
Regarding `CS(=O)(=O)Nc1cccc(-c2cc(-c3cccc(F)c3)c(C#N)c(N)n2)c1`, the EC50 at Heat shock protein HSP90 [7] was more than 10000 nM.
`COc1cccc(-c2cc(-c3cccc(NS(C)(=O)=O)c3)nc(N)c2C#N)c1`: the EC50 on Heat shock protein HSP90 [7] is listed as more than 10000 nM.
For the compound `COc1ccc(-c2cc(-c3cccc(NS(C)(=O)=O)c3)nc(N)c2C#N)cc1OC`, the EC50 on Heat shock protein HSP90 [7] amounted to 867 nM.
With `CS(=O)(=O)Nc1cccc(-c2cc(-c3ccccc3Cl)c(C#N)c(N)n2)c1`, the GI50 stood at 780 nM in [1]; 660 nM in [2]; 580 nM in experiment [8]; 510 nM in experiment [9]; 550 nM in experiment [11]; 1100 nM in experiment [13]. Further, the GI50 came to 660 nM in [19], 460 nM in [21] and 980 nM in [25]. The EC50 on Heat shock protein HSP90 [7] is 950 nM.
On to `CS(=O)(=O)Nc1cccc(-c2cc(-c3ccccc3Br)c(C#N)c(N)n2)c1`, for which the EC50 at Heat shock protein HSP90 [7] is more than 10000 nM.
With `COc1ccc(-c2cc(-c3cccc(NS(C)(=O)=O)c3)nc(N)c2C#N)cc1`, the GI50 in experiment [1] amounted to 130 nM; in experiment [2] it was 130 nM; in experiment [8] it was 100 nM; in [9] it was 80 nM; in [11], 100 nM; in experiment [13] it was 130 nM. The GI50 in experiment [19] came to 80 nM; in experiment [21], 140 nM; in experiment [25], 220 nM. In addition, the EC50 on Heat shock protein HSP90 [7] was 541 nM.
As for `CN(C)c1ccc(-c2cc(-c3cccc(NS(C)(=O)=O)c3)nc(N)c2C#N)cc1`, the GI50 in experiment [1] worked out at 30 nM; in [2], 50 nM; in [8], 40 nM; in experiment [9], 40 nM; in [11], 40 nM; in experiment [13] it was 60 nM. The GI50 in [19] stood at 60 nM; in experiment [21], 100 nM; in experiment [25], 80 nM. Moreover, on Heat shock protein HSP90 [7], the EC50 worked out at 371 nM.
As to `CCN(CC)c1ccc(-c2cc(-c3cccc(NS(C)(=O)=O)c3)nc(N)c2C#N)cc1`, on Heat shock protein HSP90 [7], the EC50 worked out at 783 nM.
